# Source: PubChem BioAssay
# IDH1 mut inh: inhibitors of IDH1 R132H reductase, primary screen, biochemical, plate reader, single point. 0.18% of 70,000 active. diaphorase/resazurin fluorescence, 60 min. inhibition, % at 10 µM. Isocitrate dehydrogenase [NADP] cytoplasmic (Homo sapiens), O75874; in the data active means inhibition above about 34%; inconclusive means no clear call, values can overlap the other calls; inactive means below about 11%
# T cruzi growth-1: T. cruzi intracellular proliferation inhibitors, primary screen, cell-based, beta-gal Tulahuen parasites, NIH3T3 host, luminescence | T. cruzi beta-gal in NIH3T3, GalScreen luminescence, 90 h | 5.9% of 77,000 active | inhibition, % at 8.34 µM;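 active means mean inhibition above about 93%, with at least 55% of replicates each passing it, limit read from the data, passing the limit was not always enough; inconclusive means only one of those two conditions holds; inactive means neither condition holds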
# KDM4C inh: inhibitors of GASC-1 (KDM4C) histone demethylase, primary screen, biochemical, single concentration HTS. inhibition, % at 12.5 µM. 0.15% of 96,000 active. GST-KDM4C 2-372, H3K9me3 peptide, LANCE TR-FRET. AID 720574, 2013. Lysine-specific demethylase 4C (Homo sapiens), Q9H3R0;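 active means mean replicate inhibition above about 25%, with at least 55% of replicates also reaching it, limit read from the data, passing the limit was not always enough; inconclusive means only one of those two conditions met; inactive means neither condition met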
# Target sequence (Q9H3R0 2-372 limits assumed): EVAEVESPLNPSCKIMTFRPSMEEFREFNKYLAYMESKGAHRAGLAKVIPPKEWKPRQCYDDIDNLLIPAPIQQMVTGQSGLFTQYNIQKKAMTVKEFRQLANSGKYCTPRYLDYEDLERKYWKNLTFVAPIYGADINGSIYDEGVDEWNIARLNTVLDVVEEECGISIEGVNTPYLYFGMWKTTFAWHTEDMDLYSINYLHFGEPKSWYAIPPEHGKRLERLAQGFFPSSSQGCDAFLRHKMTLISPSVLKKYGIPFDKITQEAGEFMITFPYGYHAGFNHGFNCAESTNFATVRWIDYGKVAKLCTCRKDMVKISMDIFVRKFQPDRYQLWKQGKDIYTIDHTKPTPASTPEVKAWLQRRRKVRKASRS
#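 System: N-terminal GST-fused human GASC-1 (KDM4C) fragment, residues 2-372; amount: enzyme final amount 10 nM; incubation: reaction 30 min RT, detection step 1 h RT; medium: HEPES buffer, pH 7.5, plus ascorbate; technique: LANCE TR-FRET, Eu antibody, ULight-streptavidin, EDTA, ex 340 nm, em 618/671 nm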
# T cruzi growth-2: T. cruzi intracellular proliferation inhibitors, confirmation, cell-based, NIH3T3 host, beta-gal parasite, luminescence, cherry-pick. shares compounds with T cruzi growth-1. AID 651739, 2012. T. cruzi beta-gal in NIH3T3, GalScreen luminescence, 90 h. inhibition, % at 8.35 µM. 72% of 5,600 active;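 active means mean replicate inhibition above about 95% and at least 55% of replicates individually reaching it, limit read from the data; inconclusive means only one of the two criteria is met; inactive means neither criterion is met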
# T cruzi growth-3: inhibitors of intracellular T. cruzi replication, confirmation, NIH3T3 host cells, beta-gal parasites, cherry-pick, set 2. shares compounds with T cruzi growth-1. T. cruzi beta-gal in NIH3T3, GalScreen luminescence, 90 h. inhibition, % at 2.09 µM. 21% of 5,600 active;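 active means mean inhibition above about 95%, with at least 55% of replicates also reaching it, limit read from the data; inconclusive means meets just one of the two conditions; inactive means meets neither condition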
# 3T3 cytotox: cytotoxicity in mouse NIH/3T3 fibroblasts, confirmation, cytotoxicity control for T. cruzi proliferation inhibitor project, cell-based, cherry-pick, single point; 14% of 5,600 active; AID 651742, 2012; shares compounds with T cruzi growth-1; NIH/3T3 viability, CellTiter-Glo ATP luminescence, 90 h; cytotoxicity (signal decrease), % at 8.35 µM;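 active means mean signal decrease across replicates above about 35% based on untreated-well scatter, with enough replicates individually passing, limit read from the data; inconclusive means no rule stated though some were filed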
# NIH3T3 tox 2: NIH/3T3 fibroblast cytotoxicity, confirmation, cytotoxicity control, cell-based, cherry-pick, single point, set 2; shares compounds with T cruzi growth-1; NIH/3T3 viability, CellTiter-Glo ATP luminescence, 90 h; inhibition, % at 24.9 µM; 56% of 5,600 active; AID 651744, 2012;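 active means mean loss of cell viability signal at or above a set limit, and enough replicates individually reaching it; inconclusive means meets only the mean limit or only the replicate share; inactive means meets neither condition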
# Numbers stand for hits; 0 = inactive; ? = inconclusive; - = no result shown. Only a selection was taken, and hits are over-represented in it overall.
SMILES,IDH1 mut inh,T cruzi growth-1,KDM4C inh,T cruzi growth-2,T cruzi growth-3,3T3 cytotox,NIH3T3 tox 2
C[C@H]1CN([C@@H](C)CO)S(=O)(=O)c2ccc(-c3cccc(C#N)c3)cc2O[C@@H]1CN(C)C(=O)Nc1cc(F)ccc1F,-,-,0,-,-,-,-
COc1ccc(S(=O)(=O)N(C)C[C@@H]2OCCCC[C@@H](C)Oc3ccc(NC(=O)NC4CCCCC4)cc3C(=O)N([C@@H](C)CO)C[C@@H]2C)cc1,0,0,0,-,-,-,-
CC(=O)N1CCCCN2[C@H](CO)[C@@H](c3ccc(-c4ccc(F)cc4)cc3)[C@H]2C1,-,0,0,-,-,-,-
C[C@H](CO)N1C[C@H](C)[C@@H](CN(C)Cc2ccc(-c3ccccc3)cc2)Oc2ccc(NS(=O)(=O)c3ccc(Cl)cc3)cc2C1=O,-,0,0,-,-,-,-
O=C(N/N=C/c1ccccc1Br)c1ccccc1O,0,-,-,-,-,-,-
O=C(C[C@H]1CC[C@H](NC(=O)Nc2ccc(C(F)(F)F)cc2)[C@@H](CO)O1)NCc1cc(F)cc(F)c1,0,103.3,0,0,0,0,0
Cn1cnc(S(=O)(=O)N2CCCCN3[C@H](CO)[C@@H](c4ccc(-c5cccc(F)c5)cc4)[C@H]3C2)c1,-,0,0,-,-,-,-
CO[C@@H]1CN(C)C(=O)c2cc(NC(=O)NC3CCCCC3)ccc2OC[C@H](C)N(CC2CCOCC2)C[C@@H]1C,0,-,0,-,-,-,-
CO[C@H]1CN(C)C(=O)c2cc(NC(=O)NC(C)C)ccc2OC[C@H](C)N(Cc2ccccn2)C[C@H]1C,0,106,0,0,0,0,0
CO[C@@H](CN(C)C(=O)Nc1ccc(Cl)cc1)[C@@H](C)CN(Cc1ccccc1Cl)[C@H](C)CO,0,111,0,106,0,0,31
Cc1cc(C)c2oc(-c3ccc(NC(=O)COc4ccccc4[N+](=O)[O-])cc3)nc2c1,0,-,-,-,-,-,-
C[C@H]1CN([C@@H](C)CO)C(=O)c2cccc(NC(=O)Nc3ccc(C(F)(F)F)cc3)c2O[C@H]1CN(C)Cc1ccc2c(c1)OCO2,-,99.4,0,105.7,103.1,0,97.7
CC=Cc1ccc2n(c1=O)C[C@@H]1[C@@H](CO)[C@H](C(=O)N3CCc4ccccc4C3)N(C(=O)COC)[C@H]21 (mixture of isomers),-,-,0,-,-,-,-
O=C(C[C@@H]1CC[C@H]2[C@@H](COC[C@@H](O)CN2S(=O)(=O)c2ccccc2)O1)Nc1ccc(-c2ccccc2)cc1,-,97,0,106,0,0,92
O=C(c1ccccc1F)N1CC[C@H]2[C@H](CO)Nc3ccc(-c4ccccc4)cc3[C@H]21,-,0,0,-,-,-,-
C[C@@H]1CN([C@@H](C)CO)C(=O)c2cc(NC(=O)CCC(F)(F)F)ccc2O[C@@H](C)CCCCO[C@H]1CN(C)C(=O)Nc1ccc(C(F)(F)F)cc1,0,0,0,-,-,-,-
CCS(=O)(=O)N1CCCCN2[C@H](CO)[C@H](c3ccc(-c4ccccc4F)cc3)[C@H]2C1,-,100,0,96,0,0,61
O=C(CSc1nc2ccccc2[nH]1)Nc1cccc(Cl)c1Cl,0,-,-,-,-,-,-
C[C@@H]1CCCCO[C@@H](CN(C)Cc2ccc(C(F)(F)F)cc2)[C@H](C)CN([C@@H](C)CO)C(=O)c2cc(NC(=O)Nc3ccc(C(F)(F)F)cc3)ccc2O1,-,?,0,102,117,0,0
Cc1nn(CC(=O)Nc2cc(Cl)cc(Cl)c2)c(C)c1[N+](=O)[O-],0,-,-,-,-,-,-
O=S(=O)(c1ccccc1)N1CCCCN2[C@H](C1)[C@H](c1ccc(-c3ccccc3F)cc1)[C@@H]2CO,-,0,0,-,-,-,-
CN(C)CC(=O)N[C@H]1CC[C@@H](CCNS(=O)(=O)c2ccccc2)O[C@@H]1CO,0,-,0,-,-,-,-
OC[C@H]1[C@H](c2ccc(-c3ccccc3)cc2)[C@@H]2CN(CCC(F)(F)F)CCCCN12,-,106.1,0,99.8,0,64.9,102.4
